Measured values taken from PMC11605132 (eClinicalMedicine, 2024).
“Also recorded” adds a separate entry of the source. Like-named read-outs stand apart in the source and are kept apart here.

How the values were obtained:
[1] = format: in vivo; conditions: human, plasma, 9 ng/kg/min, mean ± SD
patients with AIS [2] = assay: Intracerebral hemorrhage on CT and MRI, AMFIS trial; format: in vivo, human; conditions: Day 1 to Day 90
Procedure, shortened: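 Patients (20–90 years, new DWI lesion, treated within 24 h of onset) were randomized 2:1 to adrenomedullin or a D-mannitol placebo under double-blind conditions. Non-contrast CT was performed at 24 h and on Day 7, and MRI on Day 90.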

healthy volunteers = conditions: cited from earlier work
patients with AIS [3] = assay: NIHSS score, primary efficacy endpoint, AMFIS trial; format: in vivo, human
Procedure, shortened: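 Trained stroke neurologists scored NIHSS at baseline, 8, 24 and 72 h after infusion start, and on Day 7, keeping the same examiner per patient where possible. Least square means with 95% CI came from generalized estimating equations. Fixed effects were treatment, time point and treatment×time, with baseline NIHSS as covariate. The same model compared the pulsed and continuous-pulsed groups.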

patients with AIS [4] = assay: All adverse events, AMFIS phase II trial; format: in vivo, human
Procedure, shortened: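 Double-blind, 2:1 stratified block randomization by age (<75, 75–90 years) against a placebo vial of 50 mg D-mannitol. Patients were aged 20–90 with new DWI lesions and treated within 24 h of onset. AEs were monitored from infusion start to 3 days after the intervention ended, with close blood-pressure watch. Severity was graded on five levels (mild to death), and an independent committee judged causality.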

[5] = patients receiving adrenomedullin, n=40

CC[C@H](C)[C@H](NC(=O)[C@H](CCC(N)=O)NC(=O)[C@H](Cc1c[nH]cn1)NC(=O)[C@H](C)NC(=O)[C@H](CC(C)C)NC(=O)[C@H](CCCCN)NC(=O)[C@H](CCC(N)=O)NC(=O)[C@@H](NC(=O)[C@@H](NC(=O)[C@@H]1CSSC[C@H](NC(=O)CNC(=O)[C@H](Cc2ccccc2)NC(=O)[C@H](CO)NC(=O)[C@H](CCCNC(=N)N)NC(=O)[C@H](CC(C)C)NC(=O)CNC(=O)[C@H](CCC(N)=O)NC(=O)[C@H](Cc2ccccc2)NC(=O)[C@H](CC(N)=O)NC(=O)[C@H](CC(N)=O)NC(=O)[C@H](CCSC)NC(=O)[C@H](CO)NC(=O)[C@H](CCC(N)=O)NC(=O)[C@H](CCCNC(=N)N)NC(=O)[C@@H](N)Cc2ccc(O)cc2)C(=O)N[C@@H](CCCNC(=N)N)C(=O)N[C@@H](Cc2ccccc2)C(=O)NCC(=O)N[C@@H]([C@@H](C)O)C(=O)N1)[C@@H](C)O)C(C)C)C(=O)N[C@@H](Cc1ccc(O)cc1)C(=O)N[C@@H](CCC(N)=O)C(=O)N[C@@H](Cc1ccccc1)C(=O)N[C@H](C(=O)N[C@@H](CC(=O)O)C(=O)N[C@@H](CCCCN)C(=O)N[C@@H](CC(=O)O)C(=O)N[C@@H](CCCCN)C(=O)N[C@@H](CC(=O)O)C(=O)N[C@@H](CC(N)=O)C(=O)N[C@H](C(=O)N[C@@H](C)C(=O)N1CCC[C@H]1C(=O)N[C@@H](CCCNC(=N)N)C(=O)N[C@@H](CO)C(=O)N[C@@H](CCCCN)C(=O)N[C@H](C(=O)N[C@@H](CO)C(=O)N1CCC[C@H]1C(=O)N[C@@H](CCC(N)=O)C(=O)NCC(=O)N[C@@H](Cc1ccc(O)cc1)C(N)=O)[C@@H](C)CC)C(C)C)[C@@H](C)O [adrenomedullin]
Cmax ([1]; C/P-AM): 0.061 ng/mL
Cmax ([1]; P-AM): 0.0442 ng/mL
intracerebral hemorrhage on CT and MRI (patients with AIS [2]): no intracerebral hemorrhage was observed
half-life (healthy volunteers): < 1 h
blood levels of adrenomedullin (healthy volunteers; dose of 9 ng/kg/min): 0.01 to 0.02 ng/mL
severe adverse events (healthy volunteers; healthy volunteers): no severe adverse events
Intergroup difference in NIHSS changes, LSM (95% CI) (patients with AIS [3]; 7-day, AM minus placebo, GEE model): 0.32 (−0.91–1.56)
NIHSS changes from pre-treatment, LSM (SE; 95% CI in text) (patients with AIS [3]; 7-day, AM n=40, GEE model): −0.76
Intergroup difference in NIHSS changes, LSM (95% CI) (patients with AIS [3]; 7-day, C/P-AM minus P-AM, GEE): 0.67 (−0.64–1.98)
NIHSS changes from pre-treatment, LSM (SE; 95% CI in text) (patients with AIS [3]; 7-day, C/P-AM, GEE, dose-finding analysis): −0.42
NIHSS changes from pre-treatment, LSM (SE; 95% CI in text) (patients with AIS [3]; 7-day, P-AM, GEE, dose-finding analysis): −1.08
Intergroup difference in NIHSS changes, LSM (95% CI) (patients with AIS [3]; 8-h, AM minus placebo, GEE model): 0.25 (−0.24–0.74)
Intergroup difference in NIHSS changes, LSM (95% CI) (patients with AIS [3]; 8-h, C/P-AM minus P-AM, GEE): 0.52 (−0.12–1.16)
Intergroup difference in NIHSS changes, LSM (95% CI) (patients with AIS [3]; 24-h, AM minus placebo, GEE model): 0.15 (−0.46–0.75)
Intergroup difference in NIHSS changes, LSM (95% CI) (patients with AIS [3]; 24-h, C/P-AM minus P-AM, GEE): 0.62 (−0.29–1.53)
Intergroup difference in NIHSS changes, LSM (95% CI) (patients with AIS [3]; 72-h, AM minus placebo, GEE model): 0.35 (−0.93–1.63)
Intergroup difference in NIHSS changes, LSM (95% CI) (patients with AIS [3]; 72-h, C/P-AM minus P-AM, GEE): 0.32 (−1.09–1.72)
mean change in the NIHSS score from pre-treatment to Day 7 (patients with AIS [3]; C/P-AM): −0.45
median change in the NIHSS score from pre-treatment to Day 7 (patients with AIS [3]; C/P-AM): −0.5
mean change in the NIHSS score from pre-treatment to Day 7 (patients with AIS [3]; P-AM): −1.05
median change in the NIHSS score from pre-treatment to Day 7 (patients with AIS [3]; P-AM): −1
efficacy on NIHSS scores (patients with AIS [3]; in vivo): not demonstrated
mean change in the NIHSS score from pre-treatment to Day 7 (patients with AIS [3]; [5]): −0.75
median change in the NIHSS score from pre-treatment to Day 7 (patients with AIS [3]; [5]): −1.00
patients with AEs, n (%, 95% CI) (patients with AIS [4]; C/P-AM): 14
patients with AEs, n (%, 95% CI) (patients with AIS [4]; P-AM): 11
cases of drop in blood pressure (patients with AIS [4]; adrenomedullin group, n=40): 10.0%
cases of low blood pressure (patients with AIS [4]; adrenomedullin group, n=40): 2.5%
life-threatening AEs or death (patients with AIS [4]; first-half and second-half cohorts): No life-threatening AEs or death were reported
Laboratory tests (patients with AIS [4]; in vivo): no clinically significant changes
tolerability (patients with AIS [4]; non-severe, non-embolic AIS): well tolerated
SAEs related to the intervention (patients with AIS [4]; [5]): Neither intervention-related serious adverse events nor severe adverse events were observed; also recorded: no “SAEs related to the intervention” were reported; also recorded: No SAEs were observed
Severe AEs (grade 3) (patients with AIS [4]; [5]): observed only in the placebo group
